Tests used:
[1] = target: T1, C-C chemokine receptor type 1 (Homo sapiens) (UniProt P32246); test: Inhibition of CCR1 at 10 uM
T1 sequence (whole entry): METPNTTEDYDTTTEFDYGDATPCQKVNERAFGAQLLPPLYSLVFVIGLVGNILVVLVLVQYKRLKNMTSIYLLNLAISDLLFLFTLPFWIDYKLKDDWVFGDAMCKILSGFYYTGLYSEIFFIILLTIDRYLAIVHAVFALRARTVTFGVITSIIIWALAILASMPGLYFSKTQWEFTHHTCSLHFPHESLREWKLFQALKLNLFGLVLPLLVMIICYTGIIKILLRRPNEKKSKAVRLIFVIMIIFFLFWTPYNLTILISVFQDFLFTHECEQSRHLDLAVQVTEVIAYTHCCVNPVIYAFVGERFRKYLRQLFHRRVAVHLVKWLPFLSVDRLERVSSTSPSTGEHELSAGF

[2] = target: C-C chemokine receptor type 2 (Homo sapiens, UniProt P41597); test: Displacement of [125]MCP1 from CCR2 in human PBMCs
Method in brief: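 Competition binding with 0.3 nM [125I]MCP-1 on human peripheral blood mononuclear cells at 23 °C. IC50 given as mean ± SD (n = 2) or mean ± SEM (n > 2). Single determinations are listed with n = 1.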

C-C chemokine receptor type 2, sequence (P41597 whole entry): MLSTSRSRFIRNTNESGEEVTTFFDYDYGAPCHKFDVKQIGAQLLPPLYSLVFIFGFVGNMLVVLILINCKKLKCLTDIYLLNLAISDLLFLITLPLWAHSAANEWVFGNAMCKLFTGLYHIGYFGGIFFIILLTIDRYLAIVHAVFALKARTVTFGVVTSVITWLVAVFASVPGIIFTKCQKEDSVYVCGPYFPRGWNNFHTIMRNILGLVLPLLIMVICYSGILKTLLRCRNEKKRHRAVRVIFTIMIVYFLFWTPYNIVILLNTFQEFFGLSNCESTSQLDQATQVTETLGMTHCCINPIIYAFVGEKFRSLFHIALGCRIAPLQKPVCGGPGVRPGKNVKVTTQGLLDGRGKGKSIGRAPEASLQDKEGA

| SMILES | inhibition [1] | IC50 [2] |
| --- | --- | --- |
| Cc1ccc(CNC[C@H](NC(=O)CNC(=O)c2cccc(C(F)(F)F)c2)C(=O)NC2CCCC2)c(C)c1 | < 30% | 99 nM |
| CC(C)(C)NC(=O)[C@H](CNCc1ccc(S(C)(=O)=O)cc1)NC(=O)CNC(=O)c1cccc(C(F)(F)F)c1 | < 30% | 7200 nM |
| Cc1ccc(CNC[C@H](NC(=O)CNC(=O)c2cccc(C(F)(F)F)c2)C(=O)Nc2ccccc2)c(C)c1 | < 30% | 1200 nM |
| Cc1ccc(CNC[C@H](NC(=O)CNC(=O)c2cc(OC(F)(F)F)ccc2N)C(=O)NC(C)(C)C)c(C)c1 | < 30% | 28 nM |
| CC(C)(C)NC(=O)[C@H](CNCc1ccc(Br)cc1)NC(=O)CNC(=O)c1cccc(C(F)(F)F)c1 | < 30% | 1700 nM |
| Cc1ccc(CNC[C@H](NC(=O)CNC(=O)c2cccc(C(F)(F)F)c2)C(=O)NCC2CC2)c(C)c1 | < 30% | 60 nM |
| Cc1ccc(CNC[C@H](NC(=O)CNC(=O)c2cccc(C(F)(F)F)c2)C(=O)N2CCOCC2)c(C)c1 | < 30% | 490 nM |
| Cc1cc(Br)ccc1CNC[C@H](NC(=O)CNC(=O)c1cccc(C(F)(F)F)c1)C(=O)NC(C)(C)C | < 30% | 160 nM |
| Cc1ccc(CNC[C@@H](NC(=O)CNC(=O)c2cccc(C(F)(F)F)c2)C(N)=O)c(C)c1 | < 30% | 630 nM |
| Cc1ccc(CNC[C@H](NC(=O)CNC(=O)c2cccc(C(F)(F)F)c2)C(=O)NC2(C)CC2)c(C)c1 | < 30% | 100 nM |
| Cc1ccc(CNC[C@H](NC(=O)CNC(=O)c2cccc(C(F)(F)F)c2)C(=O)NC2CC2)c(C)c1 | < 30% | 88 nM |
| COc1ccc(CNC[C@H](NC(=O)CNC(=O)c2cccc(C(F)(F)F)c2)C(=O)NC(C)(C)C)c(C)c1C | < 30% | 690 nM |
| Cc1ccc(CNC[C@H](NC(=O)CNC(=O)c2cccc(C(F)(F)F)c2)C(=O)N(C)C)c(C)c1 | < 30% | 250 nM |
| CCc1ccccc1CNC[C@H](NC(=O)CNC(=O)c1cccc(C(F)(F)F)c1)C(=O)NC(C)(C)C | < 30% | 380 nM |
| CCNC(=O)C(C)(CNCc1ccc(C)cc1C)NC(=O)CNC(=O)c1cc(C(F)(F)F)ccc1N (racemic) | < 30% | 8700 nM |
| CCNC(=O)[C@@H](NC(=O)CNC(=O)c1cccc(C(F)(F)F)c1)[C@@H](C)NCc1ccc(C)cc1C | < 30% | 130 nM |
| Cc1ccc(CNC[C@H](NC(=O)CNC(=O)c2cc(C(F)(F)F)ccc2NC(=O)C2CCCCC2)C(=O)NC(C)(C)C)c(C)c1 | < 30% | 90 nM |
| CCNC(=O)[C@@H](CNC(=O)CNC(=O)c1cccc(C(F)(F)F)c1)NCc1ccc(C)cc1C | < 30% | 22000 nM |
| CCc1ccc(CNC[C@H](NC(=O)CNC(=O)c2cccc(C(F)(F)F)c2)C(=O)NC(C)(C)C)cc1 | < 30% | 530 nM |
| Cc1ccc(CNC[C@H](NC(=O)CNC(=O)c2cccc(C(F)(F)F)c2)C(=O)NCC(F)(F)F)c(C)c1 | < 30% | 55 nM |
| CN(C)c1ccc(CNC[C@H](NC(=O)CNC(=O)c2cccc(C(F)(F)F)c2)C(=O)NC(C)(C)C)cc1 | < 30% | 430 nM |

| SMILES | inhibition [1] | IC50 [2] |
| --- | --- | --- |
| CCC(C)(C)NC(=O)[C@H](CNCc1ccc(C)cc1C)NC(=O)CNC(=O)c1cccc(C(F)(F)F)c1 | < 30% | 120 nM |
| Cc1ccc(CNC[C@@H](NC(=O)CNC(=O)c2cccc(C(F)(F)F)c2)C(=O)NC(C)(C)C)c(C)c1 | < 30% | 110 nM |
| Cc1ccc(CNC[C@H](NC(=O)CNC(=O)c2cccc(C(F)(F)F)c2)C(=O)NC(C)(C)C)cc1N | < 30% | 120 nM |
| Cc1ccc(CNC[C@H](CO)NC(=O)CNC(=O)c2cccc(C(F)(F)F)c2)c(C)c1 | < 30% | 2200 nM |
| Cc1ccc(CN2CC[C@@H](NC(=O)CNC(=O)c3cccc(C(F)(F)F)c3)C2)c(C)c1 | < 30% | 17 nM |
| Cc1ccc(CNC[C@H](NC(=O)CNC(=O)c2cccc(C(F)(F)F)c2)C(=O)NC2CCCCC2)c(C)c1 | < 30% | 150 nM |
| Cc1ccc(CNC[C@@H](CO)NC(=O)CNC(=O)c2cccc(C(F)(F)F)c2)c(C)c1 | < 30% | 320 nM |
| CON(C)C(=O)[C@H](CNCc1ccc(C)cc1C)NC(=O)CNC(=O)c1cccc(C(F)(F)F)c1 | < 30% | 110 nM |
| Cc1ccccc1CNC[C@H](NC(=O)CNC(=O)c1cccc(C(F)(F)F)c1)C(=O)NC(C)(C)C | < 30% | 400 nM |
| COC(=O)[C@H](CNCc1ccc(C)cc1C)NC(=O)CNC(=O)c1cccc(C(F)(F)F)c1 | < 30% | 1500 nM |
| Cc1cc(C#N)ccc1CNC[C@H](NC(=O)CNC(=O)c1cccc(C(F)(F)F)c1)C(=O)NC(C)(C)C | < 30% | 900 nM |
| Cc1ccc(CNC[C@H](NC(=O)CNC(=O)c2cccc(C(F)(F)F)c2)C(=O)N2CCCC2)c(C)c1 | < 30% | 260 nM |
| CCNC(=O)[C@@H](CNCc1ccc(C)cc1C)NC(=O)CNC(=O)c1cccc(C(F)(F)F)c1 | < 30% | 560 nM |
| COc1cc(C)c(CNC[C@H](NC(=O)CNC(=O)c2cccc(C(F)(F)F)c2)C(=O)NC(C)(C)C)cc1C | < 30% | 1300 nM |
| Cc1ccc(CNC[C@H](NC(=O)CNC(=O)c2cc(NCC(C)C)cc(C(F)(F)F)c2)C(=O)NC(C)(C)C)c(C)c1 | < 30% | 130 nM |
| Cc1ccc(CNC[C@H](NC(=O)CNC(=O)c2cccc(C(F)(F)C(F)(F)F)c2)C(=O)NC(C)(C)C)c(C)c1 | < 30% | 65 nM |
| COC(=O)[C@@H](CNCc1ccc(C)cc1C)NC(=O)CNC(=O)c1cccc(C(F)(F)F)c1 | < 30% | 1000 nM |
| Cc1ccc(CNC[C@H](NC(=O)CNC(=O)c2cccc(C(F)F)c2)C(=O)NC(C)(C)C)c(C)c1 | < 30% | 400 nM |
| Cc1ccc(CNC[C@H](NC(=O)CNC(=O)c2cc(C(F)(F)F)ccc2NC(=O)OC(C)C)C(=O)NC(C)(C)C)c(C)c1 | < 30% | 65 nM |
| Cc1ccc(CNC[C@H](NC(=O)CNC(=O)c2cccc(C(F)(F)F)c2)C(=O)NC(C)(C)C)cc1 | < 30% | 750 nM |
| CCNC(=O)[C@H](CNCc1ccc(C)cc1C)NC(=O)CNC(=O)c1cccc(C(F)(F)F)c1 | < 30% | 110 nM |

| SMILES | inhibition [1] | IC50 [2] |
| --- | --- | --- |
| CNc1cc(C(=O)NCC(=O)N[C@@H](CNCc2ccc(C)cc2C)C(=O)NC(C)(C)C)cc(C(F)(F)F)c1 | < 30% | 16 nM |
| Cc1ccc(CNC[C@H](NC(=O)CNC(=O)c2cccc(SC(F)(F)F)c2)C(=O)NC(C)(C)C)c(C)c1 | < 30% | 150 nM |
| Cc1ccc(CNC[C@H](NC(=O)CNC(=O)c2cccc(C(F)(F)F)c2)C(=O)NC2CCC2)c(C)c1 | < 30% | 97 nM |
| COc1ccc(CNC[C@H](NC(=O)CNC(=O)c2cccc(C(F)(F)F)c2)C(=O)NC(C)(C)C)cc1 | < 30% | 1100 nM |
| Cc1ccc(CNC[C@H](NC(=O)CNC(=O)c2cccc(C(F)(F)F)c2)C(=O)NC(C)(C)CO)c(C)c1 | < 30% | 190 nM |
| Cc1ccc(CNC[C@H](NC(=O)CNC(=O)c2cccc(C(F)(F)F)c2)C(=O)NCc2ccccc2)c(C)c1 | < 30% | 7000 nM |
| CCOC(=O)Nc1cc(C(=O)NCC(=O)N[C@@H](CNCc2ccc(C)cc2C)C(=O)NC(C)(C)C)cc(C(F)(F)F)c1 | < 30% | 310 nM |
| C=CCNC(=O)[C@H](CNCc1ccc(C)cc1C)NC(=O)CNC(=O)c1cccc(C(F)(F)F)c1 | < 30% | 200 nM |
| COc1ccc(CNC[C@H](NC(=O)CNC(=O)c2cccc(C(F)(F)F)c2)C(=O)NC(C)(C)C)c(C)c1 | < 30% | 47 nM |
| COC(=O)[C@@H](CNC(=O)CNC(=O)c1cccc(C(F)(F)F)c1)NCc1ccc(C)cc1C | < 30% | 15000 nM |
| CCCCc1ccc(CNC[C@H](NC(=O)CNC(=O)c2cccc(C(F)(F)F)c2)C(=O)NC(C)(C)C)cc1 | < 30% | 5600 nM |
| Cc1ccc(CNC[C@H](NC(=O)CNC(=O)c2cccc(C(F)(F)F)c2)C(C)C)c(C)c1 | < 30% | – |
| Cc1ccc(CNC[C@H](NC(=O)CNC(=O)c2cccc(C(F)(F)F)c2)C(=O)O)c(C)c1 | < 30% | 5500 nM |
| Cc1ccc(CNC[C@H](NC(=O)CNC(=O)c2cccc(C(F)(F)F)c2)C(=O)NC(C)(C)C)cc1[N+](=O)[O-] | < 30% | 670 nM |
| CCNC(=O)[C@H](CCNCc1ccc(C)cc1C)NC(=O)CNC(=O)c1cccc(C(F)(F)F)c1 | < 30% | 410 nM |
| Cc1ccc(CNC[C@H](NC(=O)CNC(=O)c2cccc(OC(F)(F)F)c2)C(=O)NC(C)(C)C)c(C)c1 | < 30% | 190 nM |
| Cc1ccc(CNC[C@H](NC(=O)CNC(=O)c2cc(C(F)(F)F)ccc2NCC(C)C)C(=O)NC(C)(C)C)c(C)c1 | < 30% | 23 nM |
| Cc1ccc(CNCC[C@H](NC(=O)CNC(=O)c2cccc(C(F)(F)F)c2)C(=O)NC(C)(C)C)c(C)c1 | < 30% | 770 nM |
| CCNC(=O)[C@H](CCN(C)Cc1ccc(C)cc1C)NC(=O)CNC(=O)c1cccc(C(F)(F)F)c1 | < 30% | 150 nM |
| Cc1ccc(CNC[C@@H](C)NC(=O)CNC(=O)c2cccc(C(F)(F)F)c2)c(C)c1 | < 30% | – |

— ChEMBL document CHEMBL1139795, “Capped diaminopropionamide-glycine dipeptides are inhibitors of CC chemokine receptor 2 (CCR2)” (Bioorg Med Chem Lett, 2007)
